Data on ten molecules can be found in ChEMBL document CHEMBL1142879, “Synthesis and biological evaluation of dialkylsubstituted maleic anhydrides as novel inhibitors of Cdc25 dual specificity phosphatases” (Eur J Med Chem, 2007).

The nature of assay [1]: Inhibition of horse liver alkaline phosphatase. Also noted: species or system Equus caballus. The gist of the method:
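Phosphatase activity was read with p-nitrophenyl phosphate as substrate, following a previously described method.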

Assay [2] has as its target T1, M-phase inducer phosphatase 3 (Homo sapiens, UniProt P30307).
T1 sequence (P30307 whole entry): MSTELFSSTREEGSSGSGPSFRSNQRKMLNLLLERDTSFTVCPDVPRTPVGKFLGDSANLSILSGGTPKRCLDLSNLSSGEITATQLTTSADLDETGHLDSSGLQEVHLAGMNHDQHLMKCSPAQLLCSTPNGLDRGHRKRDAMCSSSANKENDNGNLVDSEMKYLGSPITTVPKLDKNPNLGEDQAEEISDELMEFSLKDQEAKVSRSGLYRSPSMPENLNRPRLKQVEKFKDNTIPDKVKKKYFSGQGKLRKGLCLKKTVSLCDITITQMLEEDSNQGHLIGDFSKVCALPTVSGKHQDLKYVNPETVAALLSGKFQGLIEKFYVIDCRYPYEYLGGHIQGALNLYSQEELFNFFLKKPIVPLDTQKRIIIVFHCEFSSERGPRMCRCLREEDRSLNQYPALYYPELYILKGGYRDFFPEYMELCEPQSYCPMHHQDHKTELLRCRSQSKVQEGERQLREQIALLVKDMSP
In words: Inhibition of human GST-Cdc25C expressed in Escherichia coli BL21(DE3). The gist of the method:
(§1)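 GST fusion proteins (full-length Cdc25A and Cdc25C; Cdc25B catalytic domain) were expressed in E. coli grown with ampicillin and induced with IPTG at OD600 0.4–0.6 for 5 h. They were purified on glutathione-agarose. Activity was measured with p-nitrophenyl phosphate as substrate across a range of inhibitor concentrations. IC50 is the mean ± SD of at least two independent experiments, each with four determinations per concentration.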

Assay [3] deals with T2, M-phase inducer phosphatase 2 (Homo sapiens, UniProt P30305).
T2 sequence (P30305 whole entry): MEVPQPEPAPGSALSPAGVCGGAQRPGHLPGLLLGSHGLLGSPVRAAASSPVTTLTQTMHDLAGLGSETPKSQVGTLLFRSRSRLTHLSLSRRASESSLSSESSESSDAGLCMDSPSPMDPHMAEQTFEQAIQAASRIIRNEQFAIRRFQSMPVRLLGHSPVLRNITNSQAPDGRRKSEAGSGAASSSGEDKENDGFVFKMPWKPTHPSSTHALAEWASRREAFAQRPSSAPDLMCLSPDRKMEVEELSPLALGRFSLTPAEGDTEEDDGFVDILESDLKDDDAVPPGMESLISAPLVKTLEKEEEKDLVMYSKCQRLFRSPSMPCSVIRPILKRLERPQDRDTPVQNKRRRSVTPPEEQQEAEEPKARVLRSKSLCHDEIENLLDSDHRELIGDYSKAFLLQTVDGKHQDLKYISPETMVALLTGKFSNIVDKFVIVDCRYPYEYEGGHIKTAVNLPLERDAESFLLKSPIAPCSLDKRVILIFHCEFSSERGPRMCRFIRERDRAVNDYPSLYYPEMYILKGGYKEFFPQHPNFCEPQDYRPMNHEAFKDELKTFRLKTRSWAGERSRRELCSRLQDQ
In words: Inhibition of human GST-Cdc25B expressed in Escherichia coli BL21(DE3). The essentials:
as §1

Assay [4] has as its target T3, M-phase inducer phosphatase 1 (Homo sapiens, UniProt P30304).
T3 sequence (P30304 whole entry): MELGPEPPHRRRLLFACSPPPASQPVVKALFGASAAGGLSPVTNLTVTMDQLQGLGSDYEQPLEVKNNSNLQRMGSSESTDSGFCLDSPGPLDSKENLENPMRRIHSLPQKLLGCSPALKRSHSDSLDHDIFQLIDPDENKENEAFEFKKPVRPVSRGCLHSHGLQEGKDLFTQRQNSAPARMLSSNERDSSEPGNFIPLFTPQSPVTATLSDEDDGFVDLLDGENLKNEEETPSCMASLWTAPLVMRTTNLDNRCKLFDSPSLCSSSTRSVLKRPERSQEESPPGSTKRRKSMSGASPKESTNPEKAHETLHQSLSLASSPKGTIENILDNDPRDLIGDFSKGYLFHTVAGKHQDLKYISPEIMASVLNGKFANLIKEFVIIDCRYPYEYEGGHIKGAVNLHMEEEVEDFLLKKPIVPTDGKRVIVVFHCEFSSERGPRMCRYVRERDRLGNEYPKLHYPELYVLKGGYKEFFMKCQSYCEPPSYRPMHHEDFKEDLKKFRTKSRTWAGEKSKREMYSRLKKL
In words: Inhibition of human GST-Cdc25A expressed in Escherichia coli BL21(DE3). The gist of the method: as §1

The structures appear in SMILES notation. pIC50: −log10 of the molar value.

By pIC50 is commonly meant the IC50 on a negative log10 scale, so that one unit is a factor of ten. Low values mean a high IC50, high ones a low IC50. Turning to `CCCCCCC1=C(CCC(=O)O)C(=O)OC1=O`, the pIC50 in assay [1], in assay [2], in assay [3] and in assay [4] was less than 4.00 in each case.
On to `CCCCCCCCC1=C(CCC(=O)O)C(=O)OC1=O`, for which the pIC50 in assay [1], in assay [2], in assay [3] and in assay [4] was less than 4.00 each time.
For `CCCCCCCCCCC1=C(CCC(=O)O)C(=O)OC1=O`, the pIC50 is less than 4.00 in assay [1], 4.27 in assay [2], 4.26 in assay [3] and 4.35 in assay [4].
Regarding `CCCCCCCCCCCCCC1=C(CCC(=O)O)C(=O)OC1=O`, the pIC50 was less than 4.00 in assay [1], 5.24 in assay [2], 5.06 in assay [3] and 5.09 in assay [4].
The like results for `CCCCCCCCCCCCCCC1=C(CCC(=O)O)C(=O)OC1=O` were, in that order, less than 4.00, 4.90, 4.94 and 5.20.
Take `CCCCCCCCCCCCCCCCCC1=C(CCC(=O)O)C(=O)OC1=O`: the pIC50 in assay [1] was less than 4.00.
`CCCCCCCC/C=C\CCCCCCCC1=C(CCC(=O)O)C(=O)OC1=O`: the pIC50 is less than 4.00 in assay [1], 5.06 in assay [2], 5.17 in assay [3] and 5.35 in assay [4].
For `CCCCCCCCCC1=C(CCC(=O)O)C(=O)OC1=O`, in that order: less than 4.00, less than 4.00, less than 4.00 and less than 4.00.
The like results for `CCCCCCCCCCCC1=C(CCC(=O)O)C(=O)OC1=O` were, in that order, less than 4.00, less than 4.00, 4.32 and 4.35.
The like results for `CCCCCCCCCCCCCCCC1=C(CCC(=O)O)C(=O)OC1=O` were, in that order, less than 4.00, 5.07, 5.12 and 5.33.
